Reference: ChEMBL document CHEMBL1137333, “Synthesis, radiosynthesis, and biological evaluation of carbon-11 labeled 2beta-carbomethoxy-3beta-(3'-((Z)-2-haloethenyl)phenyl)nortropanes: candidate radioligands for in vivo imaging of the serotonin transporter with positron emission tomography” (J Med Chem, 2006)

What was measured:
Cynomolgus monkey [1] = experiment: Uptake in anesthetized cynomolgus monkey caudate after 27.5 mins; type: ADME, organism-based, Caudate nucleus; settings: in vivo
Procedure, shortened: (§1)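 Baseline microPET (Concorde P4) regional brain time-activity curves in anesthetized cynomolgus monkey following injection of the [11C]-labelled tracer, with radioactivity followed over the scan.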

Cynomolgus monkey [2] = experiment: Uptake in anesthetized cynomolgus monkey caudate after 125.0 mins; type: ADME, organism-based, Caudate nucleus; settings: in vivo; procedure, shortened: as §1
Cynomolgus monkey [3] = experiment: Ratio of uptake in medulla to cerebellum of anesthetized cynomolgus monkey after 65 mins; type: ADME, organism-based; settings: in vivo
Procedure, shortened: (§2)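 Baseline microPET (Concorde P4) in anesthetized cynomolgus monkey after injection of the [11C]-labelled tracer. Regional time-activity curves were taken, and each region's uptake was divided by cerebellum uptake (low-SERT reference) at 65, 85 and 105 min postinjection.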

Cynomolgus monkey [4] = experiment: Uptake in anesthetized cynomolgus monkey cerebellum after 2.5 mins; type: ADME, organism-based, Macaca mulatta; settings: rhesus monkey, in vivo; procedure, shortened: as §1
Cynomolgus monkey [5] = experiment: Uptake in anesthetized cynomolgus monkey putamen after 27.5 mins; type: ADME, organism-based; settings: in vivo
Procedure, shortened: (§3)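 Baseline microPET (Concorde P4) scan in anesthetized cynomolgus monkeys after injection of the carbon-11 labeled tracer, with no chase drug. Regional brain time-activity curves were followed over the scan. Tracer radiochemical purity and specific activity were determined by analytical HPLC at the time of injection.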

Cynomolgus monkey [6] = experiment: Uptake in anesthetized cynomolgus monkey putamen after 115.0 mins; type: ADME, organism-based; settings: in vivo; procedure, shortened: as §3
Cynomolgus monkey [7] = experiment: Uptake in anesthetized cynomolgus monkey cerebellum after 125.0 mins; type: ADME, organism-based, Macaca mulatta; settings: rhesus monkey, in vivo; procedure, shortened: as §1
Cynomolgus monkey [8] = experiment: Ratio of uptake in caudate to cerebellum of anesthetized cynomolgus monkey after 65 mins; type: ADME, organism-based; settings: in vivo; procedure, shortened: as §2
Cynomolgus monkey [9] = experiment: Uptake in anesthetized cynomolgus monkey pons after 45.0 mins; type: ADME, organism-based; settings: in vivo, 0.75 h; procedure, shortened: as §3
Cynomolgus monkey [10] = experiment: Ratio of uptake in midbrain to cerebellum of anesthetized cynomolgus monkey after 85 mins; type: ADME, organism-based; settings: in vivo; procedure, shortened: as §2
Cynomolgus monkey [11] = experiment: Uptake in anesthetized cynomolgus monkey midbrain after 35.0 mins; type: ADME, organism-based; settings: in vivo
Procedure, shortened: (§4)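 Baseline microPET scan (P4 scanner) of anesthetized cynomolgus monkeys after injection of the carbon-11 labelled nortropane tracer. Two baseline studies were run per tracer. Radioactivity was followed over time in regional brain time-activity curves.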

Cynomolgus monkey [12] = experiment: Uptake in anesthetized cynomolgus monkey caudate after 45.0 mins; type: ADME, organism-based, Caudate nucleus; settings: in vivo, 0.75 h; procedure, shortened: as §1
Cynomolgus monkey [13] = experiment: Ratio of uptake in thalamus to cerebellum of anesthetized cynomolgus monkey after 85 mins; type: ADME, organism-based; settings: in vivo; procedure, shortened: as §2
Cynomolgus monkey [14] = experiment: Ratio of uptake in putamen to cerebellum of anesthetized cynomolgus monkey after 65 mins; type: ADME, organism-based; settings: in vivo; procedure, shortened: as §2
Cynomolgus monkey [15] = experiment: Uptake in anesthetized cynomolgus monkey medulla after 115.0 mins; type: ADME, organism-based, Medulla of organ; settings: in vivo; procedure, shortened: as §4
Cynomolgus monkey [16] = experiment: Uptake in anesthetized cynomolgus monkey frontal after 9.5 mins; type: ADME, organism-based, Frontal cortex; settings: in vivo; procedure, shortened: as §4
Cynomolgus monkey [17] = experiment: Uptake in anesthetized cynomolgus monkey thalamus after 105.0 mins; type: ADME, organism-based; settings: in vivo, 1.75 h; procedure, shortened: as §3
Cynomolgus monkey [18] = experiment: Uptake in anesthetized cynomolgus monkey occipital after 2.5 mins; type: ADME, organism-based, Macaca mulatta, Occipital cortex; settings: rhesus monkey, in vivo; procedure, shortened: as §4
Cynomolgus monkey [19] = experiment: Uptake in anesthetized cynomolgus monkey medulla after 15.5 mins; type: ADME, organism-based, Medulla of organ; settings: in vivo; procedure, shortened: as §4
Cynomolgus monkey [20] = experiment: Uptake in anesthetized cynomolgus monkey cerebellum after 1.5 mins; type: ADME, organism-based; settings: in vivo, 0.025 h; procedure, shortened: as §1
Cynomolgus monkey [21] = experiment: Ratio of uptake in frontal to cerebellum of anesthetized cynomolgus monkey after 85 mins; type: ADME, organism-based; settings: in vivo; procedure, shortened: as §2
Cynomolgus monkey [22] = experiment: Ratio of uptake in medulla to cerebellum of anesthetized cynomolgus monkey after 105 mins; type: ADME, organism-based; settings: in vivo, 1.75 h; procedure, shortened: as §2
Cynomolgus monkey [23] = experiment: Uptake in anesthetized cynomolgus monkey midbrain after 95.0 mins; type: ADME, organism-based; settings: in vivo; procedure, shortened: as §4
Cynomolgus monkey [24] = experiment: Ratio of uptake in midbrain to cerebellum of anesthetized cynomolgus monkey after 105 mins; type: ADME, organism-based; settings: in vivo, 1.75 h; procedure, shortened: as §2
Cynomolgus monkey [25] = experiment: Uptake in anesthetized cynomolgus monkey caudate after 35.0 mins; type: ADME, organism-based, Caudate nucleus; settings: in vivo; procedure, shortened: as §1
Cynomolgus monkey [26] = experiment: Ratio of uptake in putamen to cerebellum of anesthetized cynomolgus monkey after 105 mins; type: ADME, organism-based; settings: in vivo, 1.75 h; procedure, shortened: as §2
Cynomolgus monkey [27] = experiment: Uptake in anesthetized cynomolgus monkey midbrain after 0.5 mins; type: ADME, organism-based; settings: in vivo; procedure, shortened: as §4
Cynomolgus monkey [28] = experiment: Uptake in anesthetized cynomolgus monkey pons after 55.0 mins; type: ADME, organism-based; settings: in vivo; procedure, shortened: as §3
Cynomolgus monkey [29] = experiment: Uptake in anesthetized cynomolgus monkey cerebellum after 45.0 mins; type: ADME, organism-based; settings: in vivo, 0.75 h; procedure, shortened: as §1
Cynomolgus monkey [30] = experiment: Uptake in anesthetized cynomolgus monkey frontal after 135.0 mins; type: ADME, organism-based, Frontal cortex; settings: in vivo, 2.25 h; procedure, shortened: as §4
Cynomolgus monkey [31] = experiment: Ratio of uptake in midbrain to cerebellum of anesthetized cynomolgus monkey after 65 mins; type: ADME, organism-based; settings: in vivo; procedure, shortened: as §2
Cynomolgus monkey [32] = experiment: Uptake in anesthetized cynomolgus monkey cerebellum after 0.5 mins; type: ADME, organism-based; settings: in vivo; procedure, shortened: as §1
Cynomolgus monkey [33] = experiment: Ratio of uptake in caudate to cerebellum of anesthetized cynomolgus monkey after 105 mins; type: ADME, organism-based; settings: in vivo, 1.75 h; procedure, shortened: as §2
Cynomolgus monkey [34] = experiment: Uptake in anesthetized cynomolgus monkey putamen after 125.0 mins; type: ADME, organism-based; settings: in vivo; procedure, shortened: as §3
Cynomolgus monkey [35] = experiment: Uptake in anesthetized cynomolgus monkey putamen after 1.5 mins; type: ADME, organism-based; settings: in vivo, 0.025 h; procedure, shortened: as §3
Cynomolgus monkey [36] = experiment: Uptake in anesthetized cynomolgus monkey pons after 125.0 mins; type: ADME, organism-based; settings: in vivo; procedure, shortened: as §3
Cynomolgus monkey [37] = experiment: Uptake in anesthetized cynomolgus monkey putamen after 85.0 mins; type: ADME, organism-based; settings: in vivo; procedure, shortened: as §3
Cynomolgus monkey [38] = experiment: Uptake in anesthetized cynomolgus monkey occipital after 55.0 mins; type: ADME, organism-based, Occipital cortex; settings: in vivo; procedure, shortened: as §4
Cynomolgus monkey [39] = experiment: Ratio of uptake in pons to cerebellum of anesthetized cynomolgus monkey after 65 mins; type: ADME, organism-based; settings: in vivo; procedure, shortened: as §2
Cynomolgus monkey [40] = experiment: Uptake in anesthetized cynomolgus monkey frontal after 4.5 mins; type: ADME, organism-based, Frontal cortex; settings: in vivo, 0.075 h; procedure, shortened: as §4
Cynomolgus monkey [41] = experiment: Uptake in anesthetized cynomolgus monkey putamen after 3.5 mins; type: ADME, organism-based; settings: in vivo; procedure, shortened: as §3
Cynomolgus monkey [42] = experiment: Uptake in anesthetized cynomolgus monkey midbrain after 15.5 mins; type: ADME, organism-based; settings: in vivo; procedure, shortened: as §4
Cynomolgus monkey [43] = experiment: Uptake in anesthetized cynomolgus monkey pons after 135.0 mins; type: ADME, organism-based; settings: in vivo, 2.25 h; procedure, shortened: as §3
Cynomolgus monkey [44] = experiment: Uptake in anesthetized cynomolgus monkey medulla after 27.5 mins; type: ADME, organism-based, Medulla of organ; settings: in vivo; procedure, shortened: as §4
Cynomolgus monkey [45] = experiment: Uptake in anesthetized cynomolgus monkey thalamus after 135.0 mins; type: ADME, organism-based; settings: in vivo, 2.25 h; procedure, shortened: as §3
Cynomolgus monkey [46] = experiment: Uptake in anesthetized cynomolgus monkey pons after 18.5 mins; type: ADME, organism-based; settings: in vivo; procedure, shortened: as §3
Cynomolgus monkey [47] = experiment: Uptake in anesthetized cynomolgus monkey medulla after 105.0 mins; type: ADME, organism-based, Medulla of organ; settings: in vivo, 1.75 h; procedure, shortened: as §4
Cynomolgus monkey [48] = experiment: Uptake in anesthetized cynomolgus monkey frontal after 15.5 mins; type: ADME, organism-based, Frontal cortex; settings: in vivo; procedure, shortened: as §4
Cynomolgus monkey [49] = experiment: Uptake in anesthetized cynomolgus monkey frontal after 3.5 mins; type: ADME, organism-based, Frontal cortex; settings: in vivo; procedure, shortened: as §4
Cynomolgus monkey [50] = experiment: Uptake in anesthetized cynomolgus monkey cerebellum after 35.0 mins; type: ADME, organism-based, Macaca mulatta; settings: rhesus monkey, in vivo; procedure, shortened: as §1
Cynomolgus monkey [51] = experiment: Uptake in anesthetized cynomolgus monkey thalamus after 85.0 mins; type: ADME, organism-based; settings: in vivo; procedure, shortened: as §3
Cynomolgus monkey [52] = experiment: Ratio of uptake in putamen to cerebellum of anesthetized cynomolgus monkey after 85 mins; type: ADME, organism-based; settings: in vivo; procedure, shortened: as §2
Cynomolgus monkey [53] = experiment: Uptake in anesthetized cynomolgus monkey thalamus after 125.0 mins; type: ADME, organism-based; settings: in vivo; procedure, shortened: as §3
Cynomolgus monkey [54] = experiment: Uptake in anesthetized cynomolgus monkey putamen after 135.0 mins; type: ADME, organism-based; settings: in vivo, 2.25 h; procedure, shortened: as §3

Molecule `[11CH3]OC(=O)[C@@H]1C2CCC(C[C@@H]1c1cccc(/C=C/Br)c1)N2` (some centres undefined) has a Drug uptake (Cynomolgus monkey [1]) of 5.98, a Drug uptake (Cynomolgus monkey [2]) of 5.66 and a Ratio (Cynomolgus monkey [3]) of 1.4. It also gave a Drug uptake (Cynomolgus monkey [4]) of 1.1, a Drug uptake (Cynomolgus monkey [5]) of 6.85 and a Drug uptake (Cynomolgus monkey [6]) of 7.1. It also gave a Drug uptake (Cynomolgus monkey [7]) of 3.74, a Ratio (Cynomolgus monkey [8]) of 1.4 and a Drug uptake (Cynomolgus monkey [9]) of 6.91. For the same molecule, the Ratio (Cynomolgus monkey [10]) was 1.8, the Drug uptake (Cynomolgus monkey [11]) was 7.4 and the Drug uptake (Cynomolgus monkey [12]) was 6.63. It also gave a Ratio (Cynomolgus monkey [13]) of 1.5, a Ratio (Cynomolgus monkey [14]) of 1.5 and a Drug uptake (Cynomolgus monkey [15]) of 6.59. For the same molecule, the Drug uptake (Cynomolgus monkey [16]) was 2.85, the Drug uptake (Cynomolgus monkey [17]) was 6.47 and the Drug uptake (Cynomolgus monkey [18]) was 0.65. For the same molecule, the Drug uptake (Cynomolgus monkey [19]) was 6.52, the Drug uptake (Cynomolgus monkey [20]) was 0.35 and the Ratio (Cynomolgus monkey [21]) was 1.2. The Ratio (Cynomolgus monkey [22]) was 1.7, the Drug uptake (Cynomolgus monkey [23]) was 7.89 and the Ratio (Cynomolgus monkey [24]) was 1.9. For the same molecule, the Drug uptake (Cynomolgus monkey [25]) was 6.21, the Ratio (Cynomolgus monkey [26]) was 1.8 and the Drug uptake (Cynomolgus monkey [27]) was 0.01. It also gave a Drug uptake (Cynomolgus monkey [28]) of 7.56, a Drug uptake (Cynomolgus monkey [29]) of 5.58 and a Drug uptake (Cynomolgus monkey [30]) of 3.43. For the same molecule, the Ratio (Cynomolgus monkey [31]) was 1.6, the Drug uptake (Cynomolgus monkey [32]) was 0.01 and the Ratio (Cynomolgus monkey [33]) was 1.7. The Drug uptake (Cynomolgus monkey [34]) was 6.69, the Drug uptake (Cynomolgus monkey [35]) was 0.3 and the Drug uptake (Cynomolgus monkey [36]) was 6.47. The Drug uptake (Cynomolgus monkey [37]) was 7.16, the Drug uptake (Cynomolgus monkey [38]) was 5.3 and the Ratio (Cynomolgus monkey [39]) was 1.5. For the same molecule, the Drug uptake (Cynomolgus monkey [40]) was 1.57, the Drug uptake (Cynomolgus monkey [41]) was 1.96 and the Drug uptake (Cynomolgus monkey [42]) was 6.32. It also gave a Drug uptake (Cynomolgus monkey [43]) of 7.4, a Drug uptake (Cynomolgus monkey [44]) of 7.08 and a Drug uptake (Cynomolgus monkey [45]) of 5.83. The Drug uptake (Cynomolgus monkey [46]) was 6.46, the Drug uptake (Cynomolgus monkey [47]) was 6.81 and the Drug uptake (Cynomolgus monkey [48]) was 3.21. The Drug uptake (Cynomolgus monkey [49]) was 1.07, the Drug uptake (Cynomolgus monkey [50]) was 5.92 and the Drug uptake (Cynomolgus monkey [51]) was 6.55. It also gave a Ratio (Cynomolgus monkey [52]) of 1.6, a Drug uptake (Cynomolgus monkey [53]) of 6.09 and a Drug uptake (Cynomolgus monkey [54]) of 6.51.
